Data reported in ChEMBL document CHEMBL1139971, “RXR-LXR heterodimer modulators for the potential treatment of dyslipidemia” (Bioorg Med Chem Lett, 2007).
Calls of active or inactive are those of the source. The calls are words filed in the database; no cut-off is given here.

Legend:
[1] = biological target: T1, Retinoic acid receptor RXR-alpha (Homo sapiens, UniProt P19793); assay: (§1) Activity at RXRalpha by GAL4DNA cotransfection assay
T1 sequence (P19793 whole entry): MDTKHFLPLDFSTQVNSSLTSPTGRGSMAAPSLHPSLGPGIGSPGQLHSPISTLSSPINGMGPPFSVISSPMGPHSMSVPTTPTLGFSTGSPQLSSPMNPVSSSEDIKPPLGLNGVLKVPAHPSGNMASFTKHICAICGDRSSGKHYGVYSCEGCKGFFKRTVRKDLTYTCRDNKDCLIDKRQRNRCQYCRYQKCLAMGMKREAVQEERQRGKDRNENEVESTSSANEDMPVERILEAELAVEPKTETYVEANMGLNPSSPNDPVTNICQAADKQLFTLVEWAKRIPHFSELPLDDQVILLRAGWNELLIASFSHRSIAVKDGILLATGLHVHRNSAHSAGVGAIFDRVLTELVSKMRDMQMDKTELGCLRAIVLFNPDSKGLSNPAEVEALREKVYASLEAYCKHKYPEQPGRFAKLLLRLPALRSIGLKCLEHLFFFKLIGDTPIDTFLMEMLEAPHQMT
Outline: (§2)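 RXRα co-transfection assay using the yeast GAL4 DNA-binding domain fused to the RXRα ligand-binding domain, with a yeast promoter driving luciferase. EC50 is reported, and efficacy is given as % maximal activation versus the reference RXR agonist.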

THP-1 = assay: Activation of RXR-LXR heterodimer in human THP1 cells assessed as induction of ABCA1 mRNA relative to 5-((3-(1-ethyl-4,4,6-trimethyl-2-oxo-1,2,3,4-tetrahydroquinolin-7-yl)-4-(trifluoromethoxy)phenyl)methylene)thiazolidine-2,4-dione; format: cell-based; design: concentration or dose not given beside the values
[2] = Activity at RXR-LXR heterodimer in human THP1 cells assessed as induction of ABCA1 mRNA; format: cell-based; details: THP-1
[3] = biological target: T2, Retinoic acid receptor RXR-alpha (Homo sapiens) (UniProt P19793); assay: Activity at RXRalpha by GAL4DNA cotransfection assay relative to 5-((3-(1-ethyl-4,4,6-trimethyl-2-oxo-1,2,3,4-tetrahydroquinolin-7-yl)-4-(trifluoromethoxy)phenyl)methylene)thiazolidine-2,4-dione; outline: as §2
T2 sequence (whole entry): T1 sequence (P19793 whole entry)

[4] = biological target: T2, Retinoic acid receptor RXR-alpha (Homo sapiens); assay: as §1; outline: as §2
[5] = Activity at RXR-PPARgamma heterodimer in primary human preadipocytes assessed as induction of adipocytes fatty acid binding protein by bDNA assay; format: cell-based
Rattus norvegicus [6] = assay: Effect on serum triglyceride level in high cholesterol diet fed Sprague-Dawley rat at 0.3 mg/kg, po after 8 days relative to control; format: functional
Outline: (§3)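 Male Sprague–Dawley rats were fed a high-cholesterol atherogenic diet ad libitum. After 6 days on the diet, oral dosing began at 0.3, 1, 3 or 10 mg/kg in 15% hydroxypropyl β-cyclodextrin, pH 10, for 8 days total. Serum total cholesterol, HDL-C, LDL-C and triglycerides and plasma Cmax were measured. Groups are compared with vehicle as mean ± SEM by one-way ANOVA with Dunnett's test.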

Rattus norvegicus [7] = assay: Effect on serum LDL-C level in high cholesterol diet fed Sprague-Dawley rat at 0.3 mg/kg, po after 8 days relative to control; format: functional; outline: as §3
Rattus norvegicus [8] = assay: Effect on serum HDL-C level in high cholesterol diet fed Sprague-Dawley rat at 1 mg/kg, po after 8 days relative to control; format: functional; outline: as §3
[9] = AUC in Sprague-Dawley rat at 3 mg/kg; format: ADME, organism-based; design: dose 3 mg/kg; details: plasma
Outline: (§4)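 Sprague–Dawley rats dosed at 3 mg/kg in 10% hydroxypropyl β-cyclodextrin (pH 10). Oral bioavailability, Cmax, AUC and terminal half-life were taken from the plasma profile.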

Rattus norvegicus [10] = assay: Effect on serum LDL-C level in high cholesterol diet fed Sprague-Dawley rat at 3 mg/kg, po after 8 days relative to control; format: functional; outline: as §3
Mus musculus = species on record: Mus musculus; assay: Decrease in blood glucose level in db/db mouse after 11 days; format: functional, organism-based
Outline: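 db/db mice, a diabetes model, were treated for 11 days and blood glucose was monitored.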

[11] = Half life in Sprague-Dawley rat at 3 mg/kg; format: ADME, organism-based; design: dose 3 mg/kg; details: in vivo; outline: as §4
Rattus norvegicus [12] = assay: Effect on serum triglyceride level in high cholesterol diet fed Sprague-Dawley rat at 3 mg/kg, po after 8 days relative to control; format: functional; outline: as §3
[13] = Cmax in high cholesterol diet fed Sprague-Dawley rat at 0.3 mg/kg, po; format: ADME, organism-based; design: dose 0.3 mg/kg, route oral; details: in vivo; outline: as §3
Rattus norvegicus [14] = assay: Effect on serum triglyceride level in high cholesterol diet fed Sprague-Dawley rat at 10 mg/kg, po after 8 days relative to control; format: functional; outline: as §3
Rattus norvegicus [15] = assay: Effect on serum LDL-C level in high cholesterol diet fed Sprague-Dawley rat at 10 mg/kg, po after 8 days relative to control; format: functional; outline: as §3
[16] = Cmax in Sprague-Dawley rat at 3 mg/kg; format: ADME, organism-based; design: dose 3 mg/kg; details: in vivo; outline: as §4
Rattus norvegicus [17] = assay: Effect on serum LDL-C level in high cholesterol diet fed Sprague-Dawley rat at 1 mg/kg, po after 8 days relative to control; format: functional; outline: as §3
Rattus norvegicus [18] = assay: Effect on serum cholesterol level in high cholesterol diet fed Sprague-Dawley rat at 10 mg/kg, po after 8 days relative to control; format: functional; outline: as §3
[19] = Oral bioavailability in Sprague-Dawley rat at 3 mg/kg; format: ADME, organism-based; details: in vivo; outline: as §4
Rattus norvegicus [20] = assay: Effect on serum cholesterol level in high cholesterol diet fed Sprague-Dawley rat at 0.3 mg/kg, po after 8 days relative to control; format: functional; outline: as §3
Rattus norvegicus [21] = assay: Effect on serum HDL-C level in high cholesterol diet fed Sprague-Dawley rat at 10 mg/kg, po after 8 days relative to control; format: functional; outline: as §3
Rattus norvegicus [22] = assay: Effect on serum cholesterol level in high cholesterol diet fed Sprague-Dawley rat at 3 mg/kg, po after 8 days relative to control; format: functional; outline: as §3
Rattus norvegicus [23] = assay: Effect on serum HDL-C level in high cholesterol diet fed Sprague-Dawley rat at 0.3 mg/kg, po after 8 days relative to control; format: functional; outline: as §3
Rattus norvegicus [24] = assay: Effect on serum triglyceride level in high cholesterol diet fed Sprague-Dawley rat at 1 mg/kg, po after 8 days relative to control; format: functional; outline: as §3
[25] = Cmax in high cholesterol diet fed Sprague-Dawley rat at 10 mg/kg, po; format: ADME, organism-based; design: dose 10 mg/kg, route oral; details: in vivo; outline: as §3
Rattus norvegicus [26] = assay: Effect on serum cholesterol level in high cholesterol diet fed Sprague-Dawley rat at 1 mg/kg, po after 8 days relative to control; format: functional; outline: as §3
Rattus norvegicus [27] = assay: Effect on serum HDL-C level in high cholesterol diet fed Sprague-Dawley rat at 3 mg/kg, po after 8 days relative to control; format: functional; outline: as §3
Homo sapiens [28] = species on record: Homo sapiens; assay: Activity at RXR-PPARgamma in primary human preadipocytes assessed as induction of adipocytes fatty acid binding protein by bDNA assay relative to rosiglitazone; format: cell-based
Homo sapiens [29] = species on record: Homo sapiens; assay: Activity at RXR-PPARgamma in primary human preadipocytes assessed as induction of adipocytes fatty acid binding protein by bDNA assay relative to 5-((3-(1-ethyl-4,4,6-trimethyl-2-oxo-1,2,3,4-tetrahydroquinolin-7-yl)-4-(trifluoromethoxy)phenyl)methylene)thiazolidine-2,4-dione; format: cell-based

CCN1C(=O)C(C)(C)Oc2cc(C)c(-c3cc(/C=C/C(=O)O)ccc3OC(F)(F)F)cc21
EC50 [1]: 173 nM
Activity (THP-1): 79%
EC50 [2]: 39.7 nM
Activity [3]: 78%

Cc1cc2c(cc1-c1cc(/C=C/C(=O)O)ccc1OC(F)(F)F)N(C)C(=O)CC2(C)C
EC50 [1]: 24.3 nM
Activity (THP-1): 56%
EC50 [2]: 200 nM

CCn1c(=O)c2c(c3ccc(-c4cc(/C=C/C(=O)O)ccc4OC(F)(F)F)cc31)CCC2
EC50 [1]: 1600 nM
EC50 [2]: > 3000 nM

Cc1cc2c(cc1-c1cc(/C=C/C(=O)O)ccc1OC(F)(F)F)NC(=O)CC2(C)C
Activity [4]: inactive
EC50 [2]: > 3000 nM

CCN1C(=O)OC(C)(C)c2cc(C)c(-c3cc(/C=C/C(=O)O)ccc3OC(F)(F)F)cc21
EC50 [2]: > 3000 nM

CCN1C(=O)CN(C(C)C)c2cc(C)c(-c3cc(/C=C/C(=O)O)ccc3OC(F)(F)F)cc21
EC50 [2]: > 3000 nM

CCCN1C(=O)CC(C)(C)c2cc(C)c(-c3cc(/C=C/C(=O)O)ccc3OC(F)(F)F)cc21
EC50 [1]: 2.1 nM
EC50 [2]: > 3000 nM
EC50 [5]: 131 nM
Activity [3]: 83%

CCN1C(=O)CC(C)(C)c2cc(C)c(-c3cc(/C=C/C(=O)O)ccc3OCC(F)(F)F)cc21
Activity (Rattus norvegicus [6]): 341 mg/dL
Activity (Rattus norvegicus [7]): 134 mg/dL
Activity (Rattus norvegicus [8]): 38 mg/dL
EC50 [1]: 67.3 nM
AUC [9]: 5520 ng·h/mL
Activity (THP-1): 60%
Activity (Rattus norvegicus [10]): 102 mg/dL
EC50 [2]: 296 nM
Activity (Mus musculus): inactive
half-life [11]: 276 min
EC50 [5]: > 3000 nM
Activity (Rattus norvegicus [12]): 249 mg/dL
Cmax [13]: 61 ng/mL
Activity (Rattus norvegicus [14]): 175 mg/dL
Activity (Rattus norvegicus [15]): 126 mg/dL
Activity [3]: 76%
Cmax [16]: 844 ng/mL
Activity (Rattus norvegicus [17]): 151 mg/dL
Activity (Rattus norvegicus [18]): 349 mg/dL
bioavailability [19]: 51%
Activity (Rattus norvegicus [20]): 382 mg/dL
Activity (Rattus norvegicus [21]): 41 mg/dL
Activity (Rattus norvegicus [22]): 302 mg/dL
Activity (Rattus norvegicus [23]): 16 mg/dL
Activity (Rattus norvegicus [24]): 182 mg/dL
Cmax [25]: 2120 ng/mL
Activity (Rattus norvegicus [26]): 440 mg/dL
Activity (Rattus norvegicus [27]): 34 mg/dL

CCN1C(=O)CC(C)(C)c2cc(C)c(-c3cc(/C=C4\SC(=O)NC4=O)ccc3OC(F)(F)F)cc21
Activity (Rattus norvegicus [8]): 41 mg/dL
EC50 [1]: 0.9 nM
EC50 [2]: 180 nM
EC50 [5]: 139 nM
Activity (Rattus norvegicus [17]): 126 mg/dL
Activity (Homo sapiens [28]): 25%
Activity (Rattus norvegicus [24]): 216 mg/dL
Activity (Rattus norvegicus [26]): 371 mg/dL

Cc1cc2c(cc1-c1cc(/C=C/C(=O)O)ccc1OCC(F)(F)F)N(C(C)C)C(=O)CC2(C)C
EC50 [1]: 18.3 nM
Activity (THP-1): 32%
EC50 [2]: 44 nM
Activity (Homo sapiens [29]): 149%
EC50 [5]: > 3000 nM
Activity [3]: 64%

CCn1c(=O)c2c(c3cc(-c4cc(/C=C/C(=O)O)ccc4OC(F)(F)F)ccc31)CCC2
EC50 [1]: 96.6 nM
EC50 [2]: > 3000 nM
Activity [3]: 125%

CCN1C(=O)CC(C)(C)c2cc(C)c(-c3ccc(/C=C/C(=O)O)s3)cc21
EC50 [1]: 1200 nM
EC50 [2]: > 3000 nM

CCN1C(=O)C(C)(C)Oc2cc(C)c(-c3cc(/C(C)=C/C(=O)O)ccc3OC(F)(F)F)cc21
Activity (THP-1): 76%
EC50 [2]: 163 nM
Activity (Homo sapiens [29]): 240%
EC50 [5]: > 3000 nM
Activity [3]: 86%

Cc1cc2c(cc1-c1cc(/C=C/C(=O)O)ccc1OC(F)(F)F)N(CC(F)(F)F)C(=O)CC2(C)C
EC50 [1]: 1.8 nM
EC50 [2]: > 3000 nM
EC50 [5]: 126 nM
Activity [3]: 94%

CCN1C(=O)CC(C)(C)c2cc(C)c(-c3cc(/C=C/C(=O)O)ccc3OC(F)(F)F)cc21
EC50 [1]: 1.8 nM
Activity (THP-1): 81%
EC50 [2]: 3.6 nM

CCN1C(=O)C(C)Oc2cc(C)c(-c3cc(/C=C/C(=O)O)ccc3OC(F)(F)F)cc21 (stereo not drawn)
EC50 [2]: > 3000 nM

CCN1C(=O)CC(C)(C)c2cc(C)c(-c3cc(/C=C/C(=O)O)ccc3OC)cc21
EC50 [2]: 975 nM

CCN1C(=O)CC(C)(C)c2cc(C)c(-c3ccc(/C=C/C(=O)O)o3)cc21
EC50 [1]: > 10000 nM
EC50 [2]: > 3000 nM

CCN1C(=O)CC(C)(C)c2cc(C)c(-c3ccc(/C=C/C(=O)O)cc3OC(F)(F)F)cc21
EC50 [2]: > 3000 nM

Cc1cc2c(cc1-c1cc(/C=C/C(=O)O)ccc1OC(F)(F)F)N(C(C)C)C(=O)CC2(C)C
Activity (THP-1): 70%
EC50 [2]: 10 nM
